Experimental findings from ChEMBL document CHEMBL1123024, “5,6-Diaryl-2,3-dihydroimidazo[2,1-b]thiazoles: a new class of immunoregulatory antiinflammatory agents” (1985) are described below.

Holding throughout (assay type): functional
Experiment [1] deals with Rattus norvegicus. Put plainly: Percent change in nonimmune L16 inflammatory lesions in rat adjuvant-induced arthritis at 50 mg/kg. The method, boiled down:
(§1)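 Male Wistar rats received 0.75 mg M. butyricum in paraffin oil intradermally into the left hindpaw. Compounds were given daily po in 0.5% tragacanth from the injection day for 17 days, skipping days 4, 5, 11 and 12. Leg volumes were read by mercury displacement: left leg on day 3, both legs on day 16. Eight treated rats vs 16 vehicle controls; Student's t test. ED25 is the dose giving a 25% volume decrease, from at least three doses, with 95% limits by Fieller's theorem.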

For experiment [2], the system named is Rattus norvegicus. Put plainly: Percent change in immune R16 inflammatory lesions in rat adjuvant-induced arthritis at 50 mg/kg. The method, boiled down:
as §1

The subject of experiment [3] is Rattus norvegicus. The experiment in a line: Percent change in nonimmune L3 inflammatory lesions in rat adjuvant-induced arthritis at 50 mg/kg. In a few lines: as §1
Experiment [4] is filed under the species Mus musculus. Put plainly: Immunoregulatory activity against mouse contact sensitivity was evaluated as percent change. The method, boiled down: (§2)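 Male C57B1/6 mice were sensitized with 0.1 mL of 5% oxazolone in absolute ethanol on the clipped abdomen. At 45 h the left hind leg was challenged with 5% oxazolone. Compound was given po in 0.5% tragacanth. Edema was read plethysmographically 24 h later as left minus right leg volume. Six mice vs eight controls; Student's t test.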

Experiment [5] concerns Rattus norvegicus. Put plainly: The compound was tested for percent change in immune R16 inflammatory lesions in rat adjuvant-induced arthritis at 50 mg/kg. The method, boiled down:
as §1

Experiment [6] concerns Rattus norvegicus. Put plainly: The compound was tested for percent change in nonimmune L16 inflammatory lesions in rat adjuvant-induced arthritis at 50 mg/kg. In a few lines: as §1
For experiment [7], the species on record is Mus musculus. Put plainly: Immunoregulatory activity against oxazolone induced mouse contact sensitivity was evaluated as percent change. In a few lines:
as §2

Experiment [8] deals with Rattus norvegicus. The experiment in a line: The compound was tested for percent change in nonimmune L3 inflammatory lesions in rat adjuvant-induced arthritis at 50 mg/kg. In a few lines: as §1

As for `CSc1ccc(-c2c(-c3ccc(F)cc3)nc3n2CCS3)cc1`, the Change is recorded as -30% in the experiment on Rattus norvegicus [1], -30% in the experiment with Rattus norvegicus [2], -16% in the experiment on Rattus norvegicus [3] and 122% in the experiment filed under Mus musculus [4].

Regarding `COc1cc(-c2nc3n(c2-c2cc(OC)c(OC)c(OC)c2)CCS3)cc(OC)c1OC`, the Change in the experiment with Rattus norvegicus [1] is recorded as 0%; with Rattus norvegicus [2], -19%; with Rattus norvegicus [3], -2%; in the experiment listed under Mus musculus [4], 75%.

Consider `COc1ccc(-c2nc(SC)[nH]c2-c2ccc(OC)cc2)cc1`, for which the Change with Rattus norvegicus [1] is -45%; in the experiment with Rattus norvegicus [2] it was -38%; in the experiment on Rattus norvegicus [3], -29%; in the experiment filed under Mus musculus [4], 52%.

On to `Cc1ccc(-c2nc3n(c2-c2ccc(C)cc2)CCS3)cc1`, for which the Change in the experiment on Rattus norvegicus [1] is 0%; with Rattus norvegicus [2], -7%; with Rattus norvegicus [3] it was -6%; in the experiment listed under Mus musculus [4], 86%.

`COc1ccc(-c2nc3n(c2-c2ccc(OC)c(F)c2)CCS3)cc1F`: the Change in the experiment on Rattus norvegicus [1] is recorded as 0%; with Rattus norvegicus [2], -3%; with Rattus norvegicus [3] it was 1%; in the experiment filed under Mus musculus [4], 88%.

For `CC(=O)Oc1ccc(-c2nc3n(c2-c2ccc(OC(C)=O)cc2)CCS3)cc1`, the Change in the experiment on Rattus norvegicus [1] was -12%; with Rattus norvegicus [2], -17%; in the experiment on Rattus norvegicus [3], -16%; in the experiment filed under Mus musculus [4] it was 101%.

For `COc1ccc(-c2nc3n(c2-c2ccccc2)CCS3)cc1`, the Change in the experiment with Rattus norvegicus [1] is -10%; with Rattus norvegicus [2], 1%; in the experiment with Rattus norvegicus [3] it was -5%; in the experiment listed under Mus musculus [4], 26%.

On to `CC(=O)Nc1ccc(-c2nc3n(c2-c2ccc(NC(C)=O)cc2)CCS3)cc1`, for which the Change in the experiment with Rattus norvegicus [1] is on record as -1%; in the experiment on Rattus norvegicus [3] it was 3%; with Rattus norvegicus [5] it was 12%; in the experiment listed under Mus musculus [4], 78%.

Turning to `Fc1ccc(-c2nc3n(c2-c2ccc(F)cc2)CCS3)cc1`, the Change was -36% in the experiment on Rattus norvegicus [1], -49% with Rattus norvegicus [2], -39% in the experiment on Rattus norvegicus [3] and 79% in the experiment filed under Mus musculus [4].

Regarding `Clc1ccc(-c2nc3n(c2-c2ccc(Cl)cc2)CCS3)cc1`, the Change was -35% in the experiment on Rattus norvegicus [1], -38% in the experiment on Rattus norvegicus [2], -18% in the experiment with Rattus norvegicus [3] and 43% in the experiment listed under Mus musculus [4].

Consider `c1cc2c(cc1-c1nc3n(c1-c1ccc4c(c1)OCO4)CCS3)OCO2`, for which the Change in the experiment with Rattus norvegicus [1] is given as -23%; in the experiment on Rattus norvegicus [2] it was -27%; with Rattus norvegicus [3], -18%; in the experiment listed under Mus musculus [4] it was 16%.

For `FC(F)(F)COc1ccc(-c2nc3n(c2-c2ccc(OCC(F)(F)F)cc2)CCS3)cc1`, the Change in the experiment on Rattus norvegicus [1] is recorded as -20%; in the experiment with Rattus norvegicus [2], -3%; in the experiment with Rattus norvegicus [3], -13%; in the experiment listed under Mus musculus [4] it was 26%.

For the molecule `COc1ccc(-c2nc3n(c2-c2ccc(OC)cc2)C(=O)CS3)cc1`, the Change in the experiment on Rattus norvegicus [1] was 4%; in the experiment with Rattus norvegicus [2], 0%; in the experiment on Rattus norvegicus [3], -4%; in the experiment listed under Mus musculus [4], 25%.

For `COc1ccc(-c2nc3n(c2-c2ccc(OC)cc2)CCCS3)cc1`, the Change is listed as -4% in the experiment with Rattus norvegicus [1], -20% in the experiment with Rattus norvegicus [2], -2% in the experiment with Rattus norvegicus [3] and 30% in the experiment filed under Mus musculus [4].

With `Brc1ccc(-c2nc3n(c2-c2ccc(Br)cc2)CCS3)cc1`, the Change in the experiment on Rattus norvegicus [1] is recorded as -42%; in the experiment on Rattus norvegicus [2], -46%; in the experiment with Rattus norvegicus [3], -25%; in the experiment filed under Mus musculus [4] it was 71%.

With `COc1ccc(-c2c(-c3ccccc3)nc3n2CCS3)cc1OC`, the Change in the experiment with Rattus norvegicus [1] came to 1%; with Rattus norvegicus [2] it was 11%; in the experiment with Rattus norvegicus [3] it was 5%; in the experiment filed under Mus musculus [4], 69%.

With `COc1ccc(-c2nc3n(c2-c2ccccc2)CCS3)cc1OC`, the Change with Rattus norvegicus [1] is reported as -1%; in the experiment with Rattus norvegicus [2] it was -6%; in the experiment with Rattus norvegicus [3], 8%; in the experiment filed under Mus musculus [4] it was 82%.

Take `Cc1cccc(-c2nc3n(c2-c2cccc(C)c2)CCS3)c1`: the Change is given as -13% in the experiment with Rattus norvegicus [1], -5% in the experiment with Rattus norvegicus [2], -14% with Rattus norvegicus [3] and 38% in the experiment listed under Mus musculus [4].

As for `Oc1ccc(-c2nc3n(c2-c2ccc(O)cc2)CCS3)cc1`, the Change with Rattus norvegicus [1] is recorded as -7%; in the experiment on Rattus norvegicus [2], 9%; in the experiment on Rattus norvegicus [3], -9%; in the experiment listed under Mus musculus [4], 122%.

As to `COc1ccc(-c2c(-c3ccc(F)cc3)nc3n2CC[S+]3[O-])cc1` (stereo not given), the Change in the experiment on Rattus norvegicus [6] is -39%; in the experiment filed under Mus musculus [7], 65%; with Rattus norvegicus [8] it was -35%; with Rattus norvegicus [5], -39%.

With `C[S+]([O-])c1ccc(-c2nc3n(c2-c2ccc([S+](C)[O-])cc2)CCS3)cc1` (stereo not given), the Change with Rattus norvegicus [1] was -27%; in the experiment with Rattus norvegicus [2], -19%; in the experiment with Rattus norvegicus [3], -25%; in the experiment listed under Mus musculus [4], 117%.

On to `C=CCOc1ccc(-c2nc3n(c2-c2ccc(OCC=C)cc2)CCS3)cc1`, for which the Change in the experiment on Rattus norvegicus [1] is recorded as -2%; in the experiment with Rattus norvegicus [2], -21%; with Rattus norvegicus [3] it was -2%; in the experiment listed under Mus musculus [4], 71%.

As for `COc1ccc(-c2nc3n(c2-c2ccc(F)cc2)CCS3)cc1`, the Change was -4% in the experiment on Rattus norvegicus [1], 6% with Rattus norvegicus [2], 11% with Rattus norvegicus [3] and 103% in the experiment filed under Mus musculus [4].

Regarding `COc1ccc(-c2nc(SC)n(C)c2-c2ccc(OC)cc2)cc1`, the Change with Rattus norvegicus [1] is on record as -31%; in the experiment with Rattus norvegicus [2], -35%; with Rattus norvegicus [3], -24%; in the experiment filed under Mus musculus [4] it was 150%.

With `COc1ccc(-c2c(-c3ccccc3)nc3n2CCS3)cc1`, the Change is on record as -11% with Rattus norvegicus [1], -6% in the experiment on Rattus norvegicus [2], -15% in the experiment with Rattus norvegicus [3] and 112% in the experiment filed under Mus musculus [4].

As for `COc1ccccc1-c1nc2n(c1-c1ccccc1OC)CCS2`, the Change in the experiment with Rattus norvegicus [1] is recorded as -5%; in the experiment on Rattus norvegicus [2] it was -7%; in the experiment on Rattus norvegicus [3] it was 0%; in the experiment listed under Mus musculus [4], 95%.

As to `Fc1cccc(-c2nc3n(c2-c2cccc(F)c2)CCS3)c1`, the Change was -1% with Rattus norvegicus [1], 3% in the experiment with Rattus norvegicus [2], -1% in the experiment with Rattus norvegicus [3] and 22% in the experiment listed under Mus musculus [4].

With `CCSc1nc(-c2ccc(OC)cc2)c(-c2ccc(OC)cc2)n1CC`, the Change in the experiment with Rattus norvegicus [1] is reported as -9%; in the experiment on Rattus norvegicus [2] it was -8%; in the experiment on Rattus norvegicus [3], -6%; in the experiment listed under Mus musculus [4] it was 65%.

For `CCCCOc1ccc(-c2nc3n(c2-c2ccc(OCCCC)cc2)CCS3)cc1`, the Change with Rattus norvegicus [1] amounted to 2%; in the experiment with Rattus norvegicus [2], 2%; in the experiment on Rattus norvegicus [3] it was 5%; in the experiment filed under Mus musculus [4] it was 130%.

In the case of `CCSc1nc(-c2ccc(OC)cc2)c(-c2ccc(OC)cc2)[nH]1`, the Change is recorded as -42% with Rattus norvegicus [1], -37% in the experiment on Rattus norvegicus [2], -31% in the experiment with Rattus norvegicus [3] and 119% in the experiment filed under Mus musculus [4].

With `CCOc1ccc(-c2nc3n(c2-c2ccc(OCC)cc2)CCS3)cc1`, the Change is given as -34% in the experiment with Rattus norvegicus [1], -32% in the experiment with Rattus norvegicus [2], -22% in the experiment on Rattus norvegicus [3] and 150% in the experiment filed under Mus musculus [4].

Regarding `COc1ccc(-c2cn3c(n2)SCC3)cc1`, the Change in the experiment on Rattus norvegicus [1] is given as -10%; with Rattus norvegicus [2], -16%; in the experiment on Rattus norvegicus [3] it was -3%; in the experiment filed under Mus musculus [4], 132%.

For the molecule `CCN(C)c1ccc(-c2nc3n(c2-c2ccc(N(C)CC)cc2)CCS3)cc1`, the Change in the experiment on Rattus norvegicus [1] is listed as -41%; in the experiment with Rattus norvegicus [2], -36%; in the experiment on Rattus norvegicus [3], -31%; in the experiment filed under Mus musculus [4] it was 69%.

Regarding `CC(C)(C)C(=O)Nc1ccc(-c2nc3n(c2-c2ccc(NC(=O)C(C)(C)C)cc2)CCS3)cc1`, the Change is given as -3% in the experiment on Rattus norvegicus [1], -1% in the experiment on Rattus norvegicus [2], -4% in the experiment with Rattus norvegicus [3] and 15% in the experiment filed under Mus musculus [4].

With `CSc1ccc(-c2nc3n(c2-c2ccc(F)cc2)CCS3)cc1`, the Change was 0% in the experiment with Rattus norvegicus [1], 6% in the experiment on Rattus norvegicus [2], -14% in the experiment with Rattus norvegicus [3] and 44% in the experiment filed under Mus musculus [4].

As to `CCN(C(C)=O)c1ccc(-c2nc3n(c2-c2ccc(N(CC)C(C)=O)cc2)CCS3)cc1`, the Change in the experiment on Rattus norvegicus [1] is listed as -1%; with Rattus norvegicus [2], -10%; in the experiment on Rattus norvegicus [3], -4%; in the experiment filed under Mus musculus [4], 43%.

Regarding `c1ccc2c(c1)nc1n2CCS1`, the Change in the experiment with Rattus norvegicus [1] is -2%; in the experiment on Rattus norvegicus [2], 7%; with Rattus norvegicus [3], -18%; in the experiment listed under Mus musculus [4], 51%.

Consider `COc1ccc(-c2nc3n(c2-c2ccc(OC)c(OC)c2)CCS3)cc1OC`, for which the Change was -2% in the experiment with Rattus norvegicus [1], 5% in the experiment with Rattus norvegicus [2], 0% in the experiment with Rattus norvegicus [3] and 48% in the experiment listed under Mus musculus [4].

For `Nc1ccc(-c2nc3n(c2-c2ccc(N)cc2)CCS3)cc1`, the Change in the experiment on Rattus norvegicus [1] is -10%; with Rattus norvegicus [2] it was 0%; in the experiment on Rattus norvegicus [3], -15%; in the experiment filed under Mus musculus [4] it was 36%.

Turning to `COc1ccc(-c2nc3n(c2-c2ccc(OC)c(C)c2)CCS3)cc1C`, the Change is -20% in the experiment on Rattus norvegicus [1], -19% with Rattus norvegicus [2], -16% in the experiment with Rattus norvegicus [3] and 30% in the experiment filed under Mus musculus [4].
